# Source: PubChem BioAssay
# An excerpt weighted towards active compounds, which were near 2.4% of everything screened.
# S1P4 ag = activates the human S1P4 receptor. S1P4-expressing cell line, agonist reporter assay. activation, % at 4.98 µM. hit rate 0.35% among 220,000; in the data active = activation above about 11%;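 also: 0% = DMSO vehicle and 100% = reference agonist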
# Target sequence (O95977 whole entry, looked up): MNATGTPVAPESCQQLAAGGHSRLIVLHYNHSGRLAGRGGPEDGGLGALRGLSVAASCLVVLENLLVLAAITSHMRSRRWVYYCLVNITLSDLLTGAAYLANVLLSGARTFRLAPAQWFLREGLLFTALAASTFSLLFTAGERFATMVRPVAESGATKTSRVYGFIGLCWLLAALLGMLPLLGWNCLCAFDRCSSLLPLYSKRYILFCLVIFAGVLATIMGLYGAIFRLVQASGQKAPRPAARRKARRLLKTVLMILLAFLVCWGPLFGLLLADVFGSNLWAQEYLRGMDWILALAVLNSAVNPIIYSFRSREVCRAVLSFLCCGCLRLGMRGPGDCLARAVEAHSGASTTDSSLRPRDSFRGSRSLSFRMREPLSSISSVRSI
# NPY Y1 blocker = NPY-Y1 (human) receptor antagonism; P25929; HEK293-CNG Y1 cells, membrane potential fluorescence; NPY at EC95, then isoproterenol; inhibition, % at 3.6 µM; hit rate 1% among 200,000; AID 1040;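 active = inhibition above the campaign mean inhibition of all tested compounds plus 3 SD, cut at about 20% in these data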;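 also: 0% = DMSO wells given NPY plus isoproterenol and 100% = isoproterenol alone without NPY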
#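 Material: HEK293 Y1/CNG channel cell line | Also added: NPY (25 nM), isoproterenol (1 µM), Ro 20-1724 (25 µM) | Compound: One concentration, 3.6 µM, in 0.4% DMSO | Schedule: 3 h dye uptake, 1 h room-temperature compound, 45 min post-isoproterenol | Signal: Membrane-potential fluorescent dye readout | Read-out: % inhibition of NPY effect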
# S1P4 antag = human S1P4 receptor antagonism. O95977. inhibition, % at 4.98 µM. S1P4-expressing cells, antagonist mode, reporter read-out. hit rate 0.26% among 220,000; in the data active = inhibition above about 29%;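 also: 0% = wells stimulated with agonist and 100% = vehicle wells without agonist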
# NPY1 pot ag = potentiators or agonists of human neuropeptide Y receptor Y1 | activation, % at 3.6 µM | NPY-Y1 expressing cells, potentiator/agonist activation | hit rate 0.37% among 220,000; in the data active = activation above about 33%, passing the limit was not always enough;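 also: cells stimulated with NPY at EC10 then isoproterenol at EC100; 0% = low agonist plus stimulus and 100% = saturating agonist plus stimulus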
# NPY-Y2 antag = NPY-Y2 (human) receptor antagonism; P49146; hit rate 0.99% among 140,000; inhibition, % at 2.7 µM; NPY-Y2 expressing cells, antagonist mode; in the data active = inhibition above about 17%;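 also: 0% = vehicle with agonist challenge and 100% = reference antagonist with challenge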
# NPY2 pot ag = human NPY-Y2 potentiation or agonism, primary screen. cells expressing NPY-Y2, potentiator/agonist read-out. activation, % at 3.6 µM. hit rate 0.45% among 220,000; in the data active = activation above about 27%;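 also: cells stimulated with NPY near EC25 plus isoproterenol at EC100; 0% = vehicle plus submaximal agonist and 100% = vehicle plus saturating agonist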
# NPY-Y1 antag ct = human NPY-Y1 antagonism in NPY-Y2 counter-screen. shares compounds with NPY-Y2 antag. cell-based NPY-Y1 antagonism counterscreen. inhibition, % at 3.6 µM. hit rate 19% among 710. AID 1256; in the data active = inhibition above about 20%;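 also: cells challenged with NPY then isoproterenol with cAMP sensed through a CNG channel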
# NPY2 antag conf = confirmation of human neuropeptide Y receptor Y2 antagonists; shares compounds with NPY-Y2 antag; inhibition, % at 2.8 µM; hit rate 32% among 710; HEK293 NPY-Y2 CNG channel, membrane potential fluorescence;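 active = mean inhibition of triplicate wells above the hit cutoff set in the primary screen, cut at about 17% in these data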;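 also: 0% = DMSO with NPY challenge and 100% = BIIE0246 high control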
# Numbers without * were called inactive; nt = no result given.
SMILES,S1P4 ag,NPY Y1 blocker,S1P4 antag,NPY1 pot ag,NPY-Y2 antag,NPY2 pot ag,NPY-Y1 antag ct,NPY2 antag conf
CCOC(=O)c1c(-c2ccc(C)o2)csc1NC(=O)CSc1nnc(C)s1,-1,17,9,-22,18*,-22,13,16
CN(CC(CC(=O)Nc1nncs1)c1ccccc1)S(=O)(=O)c1ccc(Br)cc1 (configuration not stated),1,9,-9,-17,18*,-13,7,6
COc1ccc(C2Nc3ccccc3C(=O)N2c2ccc(C)cc2)cc1Cn1cc([N+](=O)[O-])cn1 (configuration not stated),1,8,-12,-27,19*,-40,27*,63*
COC(=O)c1ccc(C(C(=O)NC2CCCCC2)N(Cc2ccccc2)C(=O)Cc2cccs2)cc1 (configuration not stated),0,-2,-9,0,6,3,nt,nt
CCC1Oc2ccc(C)cc2N(CC(=O)NCCC2=CCCCC2)C1=O (configuration not stated),0,8,-28,5,19*,5,14,12
O=C(Nc1ccc2c(c1)OCO2)C1CCN(Cc2cnn(-c3ccccc3)c2-n2cccc2)CC1,0,2,4,-24,2,-16,nt,nt
Cc1ccc(SCc2cc(-c3ccc(Cl)cc3)no2)cc1,1,6,-10,-11,19*,5,13,17
Clc1ccc(-c2nnc(CSc3nnc(-c4cccs4)n3Cc3ccccc3)o2)cc1,2,15,-14,-12,25*,19,23*,5
COc1ccc(Cn2nnnc2C(c2cccs2)N2CCN(c3ccccc3)CC2)cc1 (configuration not stated),0,12,-2,-12,19*,-8,13,7
CCN(CC)S(=O)(=O)c1ccc2[nH]cc(C(=O)NCCCN3CCCCC3C)c(=O)c2c1 (configuration not stated),1,-3,9,-16,-3,7,nt,nt
Cc1ccc2[nH]c(=O)c(CN(CCCN(C)C)C(=S)NCCc3ccccc3)cc2c1,-1,10,17,-29,nt,-22,nt,nt
Cc1ccc(Cl)c(OCC(=O)NCc2ccco2)c1,1,-2,-12,20,2,5,nt,nt
Cc1cc(C)cc(OC(=O)CCN2C(=O)c3ccccc3C2=O)c1,-2,4,0,-13,2,1,nt,nt
COc1ccc(C(C(=O)NC2CCCC2)N(C(=O)c2ccoc2C)c2ccc(C)cc2)cc1 (configuration not stated),-4,20,-11,-17,19*,-19,6,4
COc1cc(-c2cc(C(=O)Nc3c(Cl)cc(Cl)cc3Cl)c3ccccc3n2)cc(OC)c1OC,1,0,-14,-34,40*,-24,49*,73*
C=CCn1c(SCC(=O)N2CCc3ccccc3C2)nc2sc(C)c(C)c2c1=O,-2,7,-2,-12,19*,-4,10,9
C=CCNCc1cccn1-c1sc2c(c1C#N)CCCC2,0,9,2,8,18*,4,8,11
Cc1nn(Cc2ccccc2)c(Cl)c1C(=O)OCc1nnc(-c2ccc(Cl)cc2)o1,-2,8,-2,-53,19*,-4,11,7
C/C(=N\OC(=O)c1ccc(OC(C)C)cc1)c1ccc(C)c(C)c1,-1,13,1,-42,22*,1,15,30*
Cc1ccc(SCc2nc3ccccc3n2CC(=O)Nc2c(C)cccc2C)cc1,-1,12,2,5,19*,-8,4,5
Cc1cc(-c2ccccc2)c(C#N)c(=S)[nH]1,-2,7,-21,-34,17*,-12,5,7
NNC(=O)c1sccc1OCc1ccc(F)cc1,1,7,-10,-10,nt,-23,nt,nt
Cc1cccc2nc(-c3cccnc3)c(Nc3ccccc3)n12,-1,-5,-11,15,nt,13,nt,nt
Cn1c(=O)c2c(nc(NCCCN3CCOCC3)n2Cc2ccc(Cl)c(Cl)c2)n(C)c1=O,2,20*,-17,-41,23*,-15,nt,nt
O=c1cc2ncc(-c3[nH]ncc3[N+](=O)[O-])cn2[nH]1,2,nt,4,7,nt,-28,nt,nt
SMILES,S1P4 ag,NPY Y1 blocker,S1P4 antag,NPY1 pot ag,NPY-Y2 antag,NPY2 pot ag,NPY-Y1 antag ct,NPY2 antag conf
COC(=O)c1cc(-c2ccc(OC)c(OC)c2)on1,-3,12,6,-36,28*,-23,28*,50*
COC(=O)Cc1ccc(NC(=S)N2CCN(c3ccc(F)cc3)CC2)cc1,1,-4,-22,21,3,2,nt,nt
O=C(CSc1ncn(-c2ccccc2)n1)Nc1ccc2c(c1)OCCO2,0,5,9,-24,18*,-3,27*,24*
Cc1cccc(Nc2nc(NCc3ccco3)c3ccccc3n2)c1,0,5,-16,-2,27*,10,22*,20*
CCOC(=O)C1(CCc2ccccc2)CCN(Cc2ccc(OC)cc2)CC1,1,14,-6,-18,nt,-29,nt,nt
C=CCn1c(-c2ccccc2)ccc(C#N)c1=O,1,6,-9,-10,9,-9,nt,nt
COc1ccc(N2CCN(S(=O)(=O)c3ccc(OC)cc3)CC2)cc1,-4,5,-10,-11,0,2,nt,nt
COc1cc2c(cc1NC(=O)C(c1ccccc1)c1ccccc1)CCCC2,1,10,0,12,20*,-12,18,14
COc1ccc(/C=C2\CCCc3c2nc2ccc(C)cc2c3C(=O)O)cc1O,0,nt,-8,-10,nt,2,nt,nt
Cc1cc(C)n(-c2nc(C)nc(N)n2)n1,1,6,-12,8,20*,15,6,1
CC(C)(C)NCc1cc(Br)ccc1OCc1cccs1,1,16,6,18,20*,29,5,4
O=C(CSCc1ccc(Cl)cc1)N/N=C/c1c(Cl)cccc1Cl,1,3,-18,-1,17*,3,11,26*
CCc1ccc(/C=N/NC(=S)NCCc2ccccc2)cc1,-2,19,-11,-4,33*,-13,28*,30*
COc1ccc(CNC(=O)CN2C(=O)C3CCCN3c3ncc(Cl)cc32)cc1 (configuration not stated),1,9,-16,-14,2,4,nt,nt
CN1CCN(c2ccccc2NC(=O)c2ccc(-c3ccc(Cl)cc3Cl)o2)CC1,-2,8,-2,-66,17*,-9,12,25*
COc1ccc(-c2noc(-c3ccccc3-c3ccccc3)n2)cc1OC,0,12,-15,-61,18*,-25,6,15
